Assay outcomes as filed in PubChem BioAssay.
Sampled rows, rich in hits. Any-hit rate of the full collection: about 1.8%.
DNMT1 inh: human DNMT1 methyltransferase inhibitors, primary screen, biochemical, molecular beacon, fluorescence, HinP1I cleavage, uHTS; inhibition (reported as % activation of signal), % at 10 µM; 0.83% of 360,000 active; in the data active = inhibition above about 50%
STEP block: STEP phosphatase inhibitors, primary screen, biochemical, fluorescence intensity, uHTS | recombinant STEP, OMFP fluorogenic substrate | inhibition, % at 20 µM | 0.25% of 360,000 active;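 active = inhibition at 20 µM, scaled per plate between control wells, above about 37%, limit read from the data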;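 also: 0% = DMSO with enzyme and substrate and 100% = substrate only without enzyme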
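Test system: STEP tyrosine phosphatase / Reagent: OMFP at 25 µM / Doses: 20 µM, 1% DMSO / Read-out: percent inhibition scaled to no-enzyme and uninhibited-enzyme controls, plate-pattern corrected / Detection: FITC-channel fluorescence of OMFP product / Medium: Bis-Tris buffer pH 6.0, 2.5 mM DTT, 0.005% Tween 20 / Schedule: 20 min at room temperature, dark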
HKDC1 inhibitor: HKDC1 hexokinase inhibitors, primary screen, biochemical, fluorescence, uHTS | 0.16% of 340,000 active | AID 493160, 2011 | inhibition, % at 20 µM | recombinant HKDC1, G6PDH/diaphorase resazurin coupled fluorescence;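 active = inhibition above about 35% when tested at 20 µM, limit read from the data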;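 also: plate controls were DMSO wells with enzyme for no effect and DMSO wells lacking enzyme for full effect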
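Test system: recombinant HKDC1 (HK5) hexokinase enzyme, produced in-house; Amount: enzyme 5 µg/mL final; Buffer or medium: Tris pH 8.0 buffer with MgCl2, Tween-20, BSA, BME; Reagent: glucose and ATP substrates; Doses: 20 µM test compound, 1% DMSO; Incubation: 90 min reaction incubation at room temperature, dark; Detection: resorufin fluorescence at 613 nm.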
SUMO1 PPI mod: modulators of SUMO1 protein-protein interactions, primary screen, biochemical, uHTS. Small ubiquitin-related modifier 1 (Homo sapiens), P63165. SUMO1 binding to a labelled peptide, TR-FRET, 1 h. inhibition, % at 20 µM. 0.33% of 360,000 active; in the data active = inhibition above about 37%
Target sequence (P63165 whole entry, looked up): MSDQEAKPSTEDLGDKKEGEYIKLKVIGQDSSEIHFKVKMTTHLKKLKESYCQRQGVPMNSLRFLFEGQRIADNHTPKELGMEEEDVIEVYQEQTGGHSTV
Scp-1 inhibitor: Scp-1 phosphatase inhibitors, primary screen, biochemical, colorimetric, uHTS; Carboxy-terminal domain RNA polymerase II polypeptide A small phosphatase 1 (Homo …; Recombinant Scp1, phosphopeptide, malachite green phosphate absorbance; inhibition, % at 20 µM; 0.88% of 340,000 active; AID 493091, 2011;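 active = inhibition above about 50% at 20 µM, limit read from the data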;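 also: plate controls were DMSO wells with enzyme for no effect and wells lacking enzyme for full effect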
Target sequence (Q9GZU7 76-261 limits assumed): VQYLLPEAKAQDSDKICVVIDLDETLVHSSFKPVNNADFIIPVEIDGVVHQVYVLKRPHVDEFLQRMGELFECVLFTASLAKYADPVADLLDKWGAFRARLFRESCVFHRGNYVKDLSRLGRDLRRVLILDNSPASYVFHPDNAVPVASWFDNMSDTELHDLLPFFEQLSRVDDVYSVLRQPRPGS
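Test system – truncated SCP-1 phosphatase (76-261aa) · Reagent – Phosphorylated 17-residue peptide substrate · Incubation – 45 min room-temperature reaction, 5 min colour, 30 min stabiliser · Detection – colorimetric phosphate reagent with accelerator and stabiliser, absorbance at 630 nm · Measure – % inhibition at 20 µM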
LMPTP inh: LMPTP phosphatase inhibitors, primary screen, biochemical, fluorescence intensity, uHTS; 0.22% of 360,000 active; AID 651560, 2012; recombinant LMPTP-A, OMFP fluorogenic substrate; inhibition, % at 20 µM; Low molecular weight phosphotyrosine protein phosphatase (Homo sapiens), P24666;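 active = compounds that cut the enzyme signal by at least half of the control window in the single-dose screen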;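 also: plate controls were DMSO wells with enzyme plus substrate for no effect and substrate without enzyme for full effect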
Target sequence (P24666 whole entry, looked up): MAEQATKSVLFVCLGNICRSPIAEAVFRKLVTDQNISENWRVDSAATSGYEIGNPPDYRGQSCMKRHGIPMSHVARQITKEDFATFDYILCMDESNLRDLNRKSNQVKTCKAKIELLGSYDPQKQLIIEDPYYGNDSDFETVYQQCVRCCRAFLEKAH
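Test system: LMPTP-A, protein tyrosine phosphatase of low molecular weight; Input: 0.625 nM enzyme; Incubation: 50 min dark incubation at room temperature; Signal: endpoint fluorescence intensity from OMFP dephosphorylation; Read-out basis: % inhibition versus control wells.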
DNMT1 inh conf: DNMT1 methyltransferase inhibitor retest, confirmation, biochemical, molecular beacon, fluorescence, single concentration; shares compounds with DNMT1 inh; DNMT1 molecular beacon HinP1I cleavage; inhibition, % at 10 µM; 8% of 2,300 active; AID 602385, 2012;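 active = average inhibition of at least 30% in the single-concentration confirmation test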
Beacon interf: shows spectral interference in the DNMT1 beacon assay. shares compounds with DNMT1 inh. DNMT1 molecular beacon spectral interference counterscreen, fluorescence 485/520. AID 602387. activation (fluorescence interference), % at 10 µM. 1% of 2,300 active;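 active = activation of at least 30% at 10 µM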;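 also: DNMT1 catalytic domain with a HinP1I cleavage step and a FAM/dabcyl DNA beacon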
* marks the source's active call; other numbers are inactive results; · = no result shown.

SMILES | DNMT1 inh | STEP block | HKDC1 inhibitor | SUMO1 PPI mod | Scp-1 inhibitor | LMPTP inh | DNMT1 inh conf | Beacon interf
NC1=NC(=O)/C(=C\c2ccco2)S1 | 74* | 5 | 9 | 28 | 63* | 3 | 8 | -1
CCCCn1c(NC(=O)CC)c(C#N)c2nc3ccccc3nc21 | 74* | 28 | 4 | -18 | 11 | 0 | 1 | 2
Cn1cc(Br)c(C(=O)Nc2sc3c(c2C(N)=O)CCCC3)n1 | -3 | 5 | 5 | 27 | 2 | 3 | · | ·
COc1ccc(CNC(=O)C2CC(c3ccccc3C(F)(F)F)=NO2)cc1 (centres undefined) | 72* | 0 | 8 | 5 | -3 | 0 | 7 | 6
O=c1[nH]c2ccccc2nc1-c1nnnn1Cc1ccccc1 | · | · | · | -28 | · | 0 | · | ·
COc1ccc(-c2nn(-c3ccccc3)cc2/C=C2/SC(=S)N(CCC(=O)O)C2=O)c(C)c1 | 12 | 2 | 7 | 24 | -2 | 7 | · | ·
O=C(c1cc(C2CCCCN2C(=O)CCCc2ccccc2)on1)N1CCOCC1 (centres undefined) | -2 | 0 | · | 3 | · | -1 | · | ·
O=C1CC(c2ccco2)Sc2nc3ccccc3n21 (centres undefined) | 56* | 7 | 5 | 11 | 0 | 1 | 5 | 5
Cc1nnc(SCC2=C(C(=O)O)N3C(=O)C(NC(=O)COc4ccc(F)cc4)C3SC2)s1 (centres undefined) | 43 | 0 | 2 | 17 | 39 | 1 | · | ·
COC(=O)/C=C/CC(C)OS(N)(=O)=O (centres undefined) | 6 | 0 | -2 | 2 | 4 | -2 | · | ·
Cc1ccc(N=Nc2c(N)nn3c(N)c(C#N)c(C)nc23)cc1 | 79* | 12 | 9 | -24 | 3 | 9 | 13 | 5
CCc1c(O)cc(=O)n(-c2ccccc2)c1-c1ccccc1 | 58* | 4 | -4 | 5 | 7 | -23 | 7 | 4
O=C1OC(c2cccs2)=N/C1=C\c1ccc(-c2ccccc2Cl)o1 | -2 | -6 | 22 | 15 | 6 | 2 | · | ·
CCOc1cccc(CNCCO)c1OCc1ccc(Cl)cc1Cl | 2 | -1 | -5 | -2 | -4 | -2 | · | ·
COc1ccc(NC(=O)/C=C/c2ccc(Br)o2)cn1 | 51* | 1 | 6 | -7 | 11 | 14 | -1 | 1
Cc1cc2nc3c(=O)n(C4CCCCC4)c(=O)[nH]c3nc2cc1N | 58* | -106 | 11 | -11 | -9 | -5 | 64* | 34*
COCCCN1C(=O)C(CC(=O)NCc2ccco2)CC(C(=O)N(C)C)=C1C (centres undefined) | 4 | -2 | · | -4 | · | 1 | · | ·
COC(=O)[C@]12CCCCC=C1N(Cc1ccc3c(c1)OCO3)C(=O)[C@H](CC(=O)NCCCN1CCCC1=O)C2 | · | · | · | 1 | · | 0 | · | ·
O=C(c1ccccc1)c1ccc2nc(-c3ccco3)c(-c3ccco3)nc2c1 | 101* | 9 | 26 | 52* | 66* | 75* | 1 | 2
O=C(Nc1ccc(N2CCCC2)cc1)c1ccc(Br)cc1 | 58* | 2 | -4 | -54 | -1 | 9 | 13 | -6
CC1Cc2ccccc2N1CC(=O)Nc1cc(S(=O)(=O)N2CCOCC2)ccc1Cl (centres undefined) | -11 | 3 | · | -2 | · | 2 | · | ·
COc1ccc(-c2cc3nc4ccccc4n3c(N)c2C#N)cc1 | 52* | 62* | 6 | 87* | 17 | 58* | 8 | 7
CC1(C(=O)NCC2CCOCC2)Cc2c(-c3cccc(C(F)(F)F)c3)ccnc2O1 (centres undefined) | 84* | 1 | · | -4 | · | -1 | 7 | 7
Cc1cc(NC(=O)c2cc(C3CC3)on2)no1 | 56* | 0 | 0 | 4 | -1 | 0 | 1 | -1
Cc1ccc(NC(=O)c2noc3c2CCC3)cc1C | 95* | 12 | 1 | 8 | 78* | 9 | 9 | -2
SMILES | DNMT1 inh | STEP block | HKDC1 inhibitor | SUMO1 PPI mod | Scp-1 inhibitor | LMPTP inh | DNMT1 inh conf | Beacon interf
CC(=O)OC[C@@H]1CN(Cc2ccccc2)C[C@H](n2cnc3c(NC4CCCC4)ncnc32)O1 | -1 | 0 | · | -7 | · | 1 | · | ·
Oc1csc(Cc2nc(-c3ccc(-c4ccccc4)cc3)cs2)n1 | 10 | 3 | 2 | 0 | 1 | 1 | · | ·
CCC(=O)Nc1c(C#N)c2nc3ccccc3nc2n1C1CCCCC1 | 94* | 3 | 14 | 72* | 28 | 2 | 2 | -1
Cc1ccc(S(=O)(=O)CCC(=O)OCC(=O)NCc2ccc(F)cc2)cc1 | 3 | -1 | · | 4 | · | -1 | · | ·
COc1ccc2[nH]c(C)c(CCN3C(=O)C4C5C=CC(C5)C4C3=O)c2c1 (centres undefined) | 82* | -2 | 3 | 0 | -16 | 0 | 0 | 1
Cc1ccc(NC(=O)c2ccc(NC(=O)c3ccccc3)cc2)cc1C | 57* | -2 | -7 | 19 | -8 | 5 | 4 | 5
COc1ccc(-c2nnc(SCC(=O)NCc3ccco3)n2C)cc1 | 4 | 0 | -3 | 2 | -8 | 0 | · | ·
COc1cc(NS(=O)(=O)c2cc(NC(C)=O)ccc2OC)c(OC)cc1NC(=O)c1ccccc1 | 11 | 14 | 1 | 10 | 36 | 7 | · | ·
C=C(C)C(=O)Nc1ccc(OC(F)(F)C(F)F)c(NC(=O)C(=C)C)c1 | 56* | 3 | 0 | 0 | 44 | 0 | 4 | 6
CC1=NN2C(=N)/C(=C\c3ccc(SCc4ccccc4)o3)C(=O)N=C2S1 | 64* | 5 | 5 | 5 | 20 | 3 | 3 | 2
